ChEMBL document CHEMBL4321805, “A Conformational Restriction Strategy for the Identification of a Highly Selective Pyrimido-pyrrolo-oxazine mTOR Inhibitor” (J Med Chem, 2019)

What was measured:
CYP1A1 = biological target: T1, CYP1A1 (Homo sapiens, UniProt P04798); assay: Drug metabolism assessed as recombinant human CYP1A1-mediated compound hydrolysis by measuring parent compound remaining incubated for 60 mins by LC-HRMS analysis; format: ADME; settings: read-out: Stability
T1 sequence (P04798 whole entry): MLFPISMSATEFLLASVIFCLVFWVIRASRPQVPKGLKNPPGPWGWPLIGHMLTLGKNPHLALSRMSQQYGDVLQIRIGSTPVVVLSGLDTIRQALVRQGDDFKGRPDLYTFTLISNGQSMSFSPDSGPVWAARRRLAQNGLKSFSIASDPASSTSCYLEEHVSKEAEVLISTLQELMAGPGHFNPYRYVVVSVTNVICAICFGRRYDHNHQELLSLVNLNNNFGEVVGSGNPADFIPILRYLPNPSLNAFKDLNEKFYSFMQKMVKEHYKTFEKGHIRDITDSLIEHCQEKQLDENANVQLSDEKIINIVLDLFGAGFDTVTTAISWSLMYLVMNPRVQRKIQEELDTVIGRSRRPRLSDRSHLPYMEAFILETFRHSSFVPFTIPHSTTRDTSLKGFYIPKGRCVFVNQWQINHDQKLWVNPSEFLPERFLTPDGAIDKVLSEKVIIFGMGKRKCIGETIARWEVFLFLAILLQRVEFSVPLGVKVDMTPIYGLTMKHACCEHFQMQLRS
In short: (§1)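 Human recombinant CYP1A1 or CYP1A2 Supersomes (25 pmol/mL) incubated with compound at 1 μM (0.25% DMSO) plus NADP+-regenerating cofactors at 37 °C for 60 min. Reaction stopped with ACN containing internal standard. Parent and metabolites expressed as percentage of total peak areas.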

[1] = Stability in human hepatocytes assessed as parent compound remaining at 5 uM after 3 hrs by LC-MS analysis; format: ADME, cell-based, Hepatocyte; settings: read-out: Stability
In short: (§2)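 Cryopreserved hepatocytes in suspension (200 000 cells/well) in Williams medium E with 2 mM L-glutamine and 25 mM HEPES. Test item at a final 5 μM (0.5% DMSO). Sampled at 0, 15, 60, 90 and 180 min. Precipitated with ACN, then LC–MS. Controls: 7-ethoxycoumarin and hepatocyte-free medium; n = 2.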

[2] = Stability in Beagle dog hepatocytes assessed as parent compound remaining at 5 uM after 3 hrs by LC-MS analysis; format: ADME, cell-based, Canis lupus familiaris, Hepatocyte; settings: read-out: Stability; in short: as §2
[3] = Stability in CD-1 mouse hepatocytes assessed as parent compound remaining at 5 uM after 3 hrs by LC-MS analysis; format: ADME, cell-based, Hepatocyte; settings: read-out: Stability; in short: as §2
CYP1A2 = biological target: T2, CYP1A2 (Homo sapiens, UniProt P05177); assay: Drug metabolism assessed as recombinant human CYP1A2-mediated compound hydrolysis by measuring parent compound remaining incubated for 60 mins by LC-HRMS analysis; format: ADME; settings: read-out: Stability; in short: as §1
T2 sequence (P05177 whole entry): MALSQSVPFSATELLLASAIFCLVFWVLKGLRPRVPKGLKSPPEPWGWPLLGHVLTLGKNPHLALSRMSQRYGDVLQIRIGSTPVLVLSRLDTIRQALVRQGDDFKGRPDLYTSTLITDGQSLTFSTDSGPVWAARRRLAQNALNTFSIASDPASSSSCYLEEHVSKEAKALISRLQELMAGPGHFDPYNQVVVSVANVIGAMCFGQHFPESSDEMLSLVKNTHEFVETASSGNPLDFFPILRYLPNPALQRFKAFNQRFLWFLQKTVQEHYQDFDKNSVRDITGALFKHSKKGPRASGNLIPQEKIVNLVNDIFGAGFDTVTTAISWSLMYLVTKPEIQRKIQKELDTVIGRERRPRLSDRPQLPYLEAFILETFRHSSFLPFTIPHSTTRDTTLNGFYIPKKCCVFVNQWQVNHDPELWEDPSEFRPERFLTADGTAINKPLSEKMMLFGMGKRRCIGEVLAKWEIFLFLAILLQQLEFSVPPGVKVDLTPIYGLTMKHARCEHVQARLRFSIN

[4] = Stability in Sprague-Dawley rat hepatocytes assessed as parent compound remaining at 5 uM after 3 hrs by LC-MS analysis; format: ADME, cell-based, Hepatocyte; settings: read-out: Stability; in short: as §2
[5] = AUC (0 to 8 hrs) in Sprague-Dawley rat brain at 5 mg/kg, po by UHPLC-MS analysis; format: ADME, organism-based; design: time < 8 hr, dose 5 mg/kg, route oral; settings: in vivo
In short: (§3)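 Male Sprague Dawley rats (8 weeks old at delivery), single oral dose of 5 mg/kg, formulation at pH 3. Three rats per time point (30 min, 2, 4, 8 h) under isoflurane; heart-puncture blood into lithium-heparin, then brain collected. Plasma and tissue stored at −80 °C. Samples precipitated with acetonitrile containing diazepam internal standard, then LC–MS.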

[6] = AUC (0 to 8 hrs) in Sprague-Dawley rat plasma at 5 mg/kg, po by UHPLC-MS analysis; format: ADME, organism-based; design: time < 8 hr, dose 5 mg/kg, route oral; in short: as §3

| Compound | remaining at 1 h (CYP1A1) [%] | remaining at 3 h, 5 µM [1] [%] | remaining at 3 h, 5 µM [2] [%] | remaining at 3 h, 5 µM [3] [%] | remaining at 1 h (CYP1A2) [%] | remaining at 3 h, 5 µM [4] [%] | AUC [5] [ng·h/g] | AUC(0-t) at 8 h [6] [ng·h/mL] |
| --- | --- | --- | --- | --- | --- | --- | --- | --- |
| C[C@@H]1COCCN1c1nc(-c2cnc(N)nc2)nc2c1C[C@@H]1COCCN21 | 73.3 | 93.2 | 93 | 81.2 | 99.7 | 93.6 |  |  |
| C[C@@H]1COCCN1c1nc(-c2cnc(N)cn2)nc2c1C[C@@H]1COCCN21 |  |  |  |  |  |  | 104 | 5730 |
